How the values were obtained:
[1] = tested on: MCF7; assay: Cytotoxicity against human MCF7 cells by MTT assay; type: functional, cell-based
How it was run: (§1)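 MTT viability read-out, run in parallel on human HepG2 (hepatocellular carcinoma), MCF-7 and MDA-MB-231 (breast adenocarcinoma) cancer lines and HL-7702 normal human hepatic cells. Paclitaxel was the positive control, and results are expressed as IC50.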

[2] = tested on: RAW264.7; assay: Anti-inflammatory activity in mouse RAW264.7 cells assessed as inhibition of IFN-gamma plus LPS-induced NO production; type: functional, cell-based
How it was run: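 Murine macrophage RAW264.7 cells stimulated with IFN-γ plus LPS; NO output quantified as nitrite in the medium. Indomethacin served as positive control, and results are expressed as IC50.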

[3] = Cytotoxicity against human HL7702 cells by MTT assay; type: cell-based; conditions: L02; how it was run: as §1
[4] = tested on: MDA-MB-231; assay: Cytotoxicity against human MDA-MB-231 cells by MTT assay; type: functional, cell-based; how it was run: as §1
[5] = tested on: HepG2; assay: Cytotoxicity against human HepG2 cells by MTT assay; type: functional, cell-based; how it was run: as §1

Compound `O=c1c2cc(O)c(O)cc2oc2cc(O)cc(O)c12` has an IC50 [1] of over 10 µM, an IC50 [2] of 43 µM and an IC50 [3] of over 10 µM. The IC50 [4] was over 10 µM and the IC50 [5] was over 10 µM.

`CC(C)=CCc1c(O)cc2oc3cc(O)c(O)c(CC=C(C)C)c3c(=O)c2c1O` showed an IC50 [1] of over 10 µM, an IC50 [2] of over 50 µM and an IC50 [3] of over 10 µM. For the same compound, the IC50 [4] was 6.6 µM and the IC50 [5] was over 10 µM.

For `CC(C)=CC[C@H]1C[C@@]23C[C@H](CC=C(C)C)C(C)(C)[C@@](CC=C(C)C)(C(=O)C(OC(=O)c4ccc(O)c(O)c4)=C2OC1(C)C)C3=O`, the IC50 [1] was over 10 µM, the IC50 [2] was 39.1 µM and the IC50 [3] was over 10 µM. For the same compound, the IC50 [4] was over 10 µM and the IC50 [5] was over 10 µM.

`C=C(C)C(O)C[C@H](C[C@]12C[C@@H](CC=C(C)C)C(C)(C)[C@](CC=C(C)C)(C1=O)c1oc3cc(O)c(O)cc3c(=O)c1C2=O)C(=C)C` (stereo not given in full) gave an IC50 [1] of over 10 µM, an IC50 [2] of 12.9 µM and an IC50 [3] of over 10 µM. For the same compound, the IC50 [4] was over 10 µM and the IC50 [5] was over 10 µM.

In the case of `C=C(C)C(CC=C(C)C)C[C@@]12C[C@@H](C[C@H](O)C(C)(C)OC)C(C)(C)[C@@](CC=C(C)C)(C(=O)C(C(=O)c3ccc(O)c(O)c3)=C1O)C2=O` (stereo not given in full), the IC50 [1] is reported as over 10 µM, the IC50 [2] is reported as 24.9 µM and the IC50 [3] is reported as over 10 µM. For the same compound, the IC50 [4] was over 10 µM and the IC50 [5] was over 10 µM.

In the case of `C=C(C)C(C[C@@H](O)C(=C)C)C[C@@]12C[C@@H](CC=C(C)C)C(C)(C)[C@@](CC=C(C)C)(C(=O)C(C(=O)c3ccc(O)c(O)c3)=C1O)C2=O` (stereo not given in full), the IC50 [1] is reported as over 10 µM, the IC50 [2] is reported as 19.1 µM and the IC50 [3] is reported as over 10 µM. It also gave an IC50 [4] of over 10 µM and an IC50 [5] of over 10 µM.

`C=C(C)C(C[C@H](O)C(=C)C)C[C@@]12C[C@@H](CC=C(C)C)C(C)(C)[C@@](CC=C(C)C)(C(=O)C(C(=O)c3ccc(O)c(O)c3)=C1O)C2=O` (stereo not given in full) showed an IC50 [1] of over 10 µM, an IC50 [2] of 29.1 µM and an IC50 [3] of over 10 µM. For the same compound, the IC50 [4] was over 10 µM and the IC50 [5] was over 10 µM.

`CC(C)=CCc1cc(O)c(O)c2oc3cc4c(c(O)c3c(=O)c12)C=CC(C)(C)O4` showed an IC50 [1] of over 10 µM, an IC50 [2] of over 50 µM and an IC50 [3] of over 10 µM. The IC50 [4] was over 10 µM and the IC50 [5] was over 10 µM.

Work on `C=C(C)C(CC=C(C)C)C[C@@]12C[C@H]3[C@@H](C=C(C)C)[C@@](C(=O)c4ccc(O)c(O)c4)(C1=O)C(=O)[C@@](CC=C(C)C)(C2=O)C3(C)C` (stereo not given in full) yielded an IC50 [1] of over 10 µM, an IC50 [2] of over 50 µM and an IC50 [3] of over 10 µM. For the same compound, the IC50 [4] was 9.1 µM and the IC50 [5] was over 10 µM.

For `CC1(C)C=Cc2c(cc3oc4ccc(O)cc4c(=O)c3c2O)O1`, the IC50 [1] was over 10 µM, the IC50 [2] was over 50 µM and the IC50 [3] was 6.6 µM. For the same compound, the IC50 [4] was 6.1 µM and the IC50 [5] was over 10 µM.

`C=C(C)C(CC=C(C)C)C[C@]12C[C@H](CC=C(C)C)C(C)(C)[C@](CC=C(C)C)(C(=O)c3c1oc1cc(O)c(O)cc1c3=O)C2=O` (stereo not given in full) showed an IC50 [1] of over 10 µM, an IC50 [2] of 17 µM and an IC50 [3] of over 10 µM. It also gave an IC50 [4] of over 10 µM and an IC50 [5] of over 10 µM.

Compound `CC1=C[C@H]2c3c(c(O)c(O)c4oc5cc(O)cc(O)c5c(=O)c34)[C@H](c3cc(O)c(O)c4oc5cc(O)cc(O)c5c(=O)c34)[C@H]2C(C)(C)C1` has an IC50 [1] of over 10 µM, an IC50 [2] of 41.9 µM and an IC50 [3] of over 10 µM. The IC50 [4] was over 10 µM and the IC50 [5] was over 10 µM.

`CC(C)=CCc1c(O)cc(O)c2oc3cc(O)cc(O)c3c(=O)c12` showed an IC50 [1] of over 10 µM, an IC50 [2] of 6.4 µM and an IC50 [3] of over 10 µM. For the same compound, the IC50 [4] was over 10 µM and the IC50 [5] was over 10 µM.

In the case of `CC1(C)Oc2cc3oc4ccc(O)cc4c(=O)c3c(O)c2CC1O` (stereo not given), the IC50 [1] is reported as over 10 µM, the IC50 [2] is reported as 15.9 µM and the IC50 [3] is reported as over 10 µM. For the same compound, the IC50 [4] was over 10 µM and the IC50 [5] was over 10 µM.

`CC(C)=CCc1c(O)cc2oc3ccc(O)cc3c(=O)c2c1O` gave an IC50 [1] of over 10 µM, an IC50 [2] of 21.3 µM and an IC50 [3] of over 10 µM. The IC50 [4] was over 10 µM and the IC50 [5] was over 10 µM.

`CC(C)=CC[C@H]1C[C@@]23C[C@@H](CC=C(C)C)C(C)(C)[C@@](CC=C(C)C)(C(=O)C(C(=O)c4ccc(O)c(O)c4)=C2OC1(C)C)C3=O` [CAMBOGIN] gave an IC50 [1] of 4.8 µM, an IC50 [2] of 19.2 µM and an IC50 [3] of 9.3 µM. The IC50 [4] was 5.7 µM and the IC50 [5] was 7.3 µM.

In the case of `C=C(C)C(O)C[C@H](C[C@@]12C[C@@H](CC=C(C)C)C(C)(C)[C@@](CC=C(C)C)(C(=O)C(C(=O)c3ccc(O)c(O)c3)=C1O)C2=O)C(=C)C` (stereo not given in full) [GARCIMULTIFLORONE E], the IC50 [1] is reported as 9.8 µM, the IC50 [2] is reported as 1.1 µM and the IC50 [3] is reported as over 10 µM. It also gave an IC50 [4] of over 10 µM and an IC50 [5] of over 10 µM.

Work on `C=C(C)[C@@H]1C[C@]23C[C@H](CC=C(C)C)C(C)(C)[C@](CC=C(C)C)(C(=O)C(C(=O)c4ccc(O)c(O)c4)=C2O[C@H]1C=C(C)C)C3=O` [GARCINIALIPTONE B] yielded an IC50 [1] of over 10 µM, an IC50 [2] of 21.3 µM and an IC50 [3] of over 10 µM. The IC50 [4] was over 10 µM and the IC50 [5] was over 10 µM.

Work on `C=C(C)[C@H](CC=C(C)C)C[C@@]12C[C@@H](CC=C(C)C)C(C)(C)[C@@](CC=C(C)C)(C(=O)C(C(=O)c3ccc(O)c(O)c3)=C1O)C2=O` [GUTTIFERONE F] yielded an IC50 [1] of over 10 µM, an IC50 [2] of 14.1 µM and an IC50 [3] of 9.6 µM. It also gave an IC50 [4] of 7.9 µM and an IC50 [5] of over 10 µM.

In the case of `CC1(C)CCc2c(c(O)cc3oc4cc(O)cc(O)c4c(=O)c23)O1` [HYPERXANTHONE E], the IC50 [1] is reported as over 10 µM, the IC50 [2] is reported as 4 µM and the IC50 [3] is reported as over 10 µM. For the same compound, the IC50 [4] was over 10 µM and the IC50 [5] was over 10 µM.

Compound `COc1ccc2c(c1)c(CC(=O)O)c(C)n2C(=O)c1ccc(Cl)cc1` [INDOMETHACIN] has an IC50 [2] of 3.9 µM.

For `CC(=O)O[C@H]1C(=O)[C@@]2(C)[C@H]([C@H](OC(=O)c3ccccc3)[C@]3(O)C[C@H](OC(=O)[C@H](O)[C@@H](NC(=O)c4ccccc4)c4ccccc4)C(C)=C1C3(C)C)[C@]1(OC(C)=O)CO[C@@H]1C[C@@H]2O` [PACLITAXEL], the IC50 [1] was 0.0015 µM, the IC50 [3] was 1.1 µM and the IC50 [4] was 0.0082 µM. It also gave an IC50 [5] of 0.0046 µM.

`CC1(C)C=Cc2c(c(O)cc3oc4cc(O)cc(O)c4c(=O)c23)O1` [TOXYLOXANTHONE B] gave an IC50 [1] of over 10 µM, an IC50 [2] of over 50 µM and an IC50 [3] of over 10 µM. For the same compound, the IC50 [4] was over 10 µM and the IC50 [5] was over 10 µM.

— ChEMBL document CHEMBL3352143, “Cytotoxic and anti-inflammatory prenylated benzoylphloroglucinols and xanthones from the twigs of Garcinia esculenta” (J Nat Prod, 2014)
